RGS4 act = potentiators or activators of RGS4 | HEK293 M3R/inducible RGS4, carbachol calcium flux Fluo4; stronger effect = lower value | B-score at 10 µM | hit rate 0.92% among 310,000 | AID 463111;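 active means B-score of the integrated calcium signal more than 4 SD below the library mean, with starting fluorescence not abnormally high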;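 further: negative B-score means reduced calcium response which marks RGS4 activation or potentiation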
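Also added: carbachol at ECmax as muscarinic agonist stimulus; Assay system: HEK293 cells with stable M3R and inducible RGS4; Timing: overnight RGS4 induction, 30 min dye load 37 °C, 20 min compound RT; Measured by: Fluo4-AM (2 µM) calcium-flux fluorescence, kinetic read.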
MrgX1 antagonist = blocks BAM8-22 activation of human MrgX1 receptor. hit rate 1.3% among 310,000. AID 588676. B-score at 10 µM. MRGX1-HEK293 calcium flux, Fluo-4, BAM8-22 antagonism; stronger effect = lower value. Q96LB2;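 active means calcium-response B-score plate-corrected more than 3 library SD below zero, starting fluorescence within 5 deviations, no agonist response on first addition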;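 further: peak minus trough fluorescence over baseline after final BAM8-22 challenge near maximal dose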
Target sequence (Q96LB2 whole entry, looked up): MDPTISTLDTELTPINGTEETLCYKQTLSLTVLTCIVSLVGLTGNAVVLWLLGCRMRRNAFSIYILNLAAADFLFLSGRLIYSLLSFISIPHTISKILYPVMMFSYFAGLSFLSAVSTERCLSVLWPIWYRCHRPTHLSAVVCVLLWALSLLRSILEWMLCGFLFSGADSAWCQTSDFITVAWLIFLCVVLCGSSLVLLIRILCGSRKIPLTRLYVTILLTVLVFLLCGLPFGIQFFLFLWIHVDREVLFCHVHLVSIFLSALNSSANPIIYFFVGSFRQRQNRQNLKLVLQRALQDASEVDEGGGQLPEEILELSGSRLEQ
MrgX1 agonist = human MrgX1 receptor agonism, primary screen. MrgX1-HEK293 cells, Fluo-4 calcium fluorescence, agonist mode; stronger effect = higher value. B-score at 10 µM. Q96LB2. hit rate 0.44% among 310,000;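 active means calcium response B-score plate-corrected fluorescence ratio at least 3 library SD, with starting fluorescence B-score inside 5 SD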
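Test system: Stable human MrgX1 HEK293 cell line | Schedule: Overnight plating before 1 h dye loading | Read-out basis: Baseline-normalised fluorescence change ratio, B-scored | Detection: Kinetic calcium dye fluorescence, Fluo-4 NW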
MrgX1 PAM = human MrgX1 positive allosteric modulation, primary screen; Q96LB2; MrgX1-HEK293, Fluo-4 calcium flux, FDSS; stronger effect = higher value; B-score at 10 µM; hit rate 0.63% among 310,000;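 active means plate-corrected calcium response at least 3 library SD above typical, normal starting fluorescence, not activating the receptor alone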;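 further: compound read alongside a low EC10 to EC30 dose of BAM8-22 agonist; peak minus trough fluorescence over baseline measured at the second addition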
RGS4 inh = human RGS4 inhibition. P49798. HEK293 M3R/RGS4 inducible, Fluo-4 calcium flux; stronger effect = higher value; triggered by carbachol at its EC20. B-score at 10 µM. hit rate 0.45% among 310,000. AID 463165;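 active means B-score, a plate-corrected calcium signal, over three deviations above library mean, with baseline fluorescence within five deviations of library mean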;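 further: RGS4 expression induced by doxycycline in cells with stable M3 receptor; B-score is computed from the integrated fluorescence ratio over baseline after carbachol; higher B-score means a larger calcium signal and so more RGS4 inhibition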
Target sequence (P49798 whole entry, looked up): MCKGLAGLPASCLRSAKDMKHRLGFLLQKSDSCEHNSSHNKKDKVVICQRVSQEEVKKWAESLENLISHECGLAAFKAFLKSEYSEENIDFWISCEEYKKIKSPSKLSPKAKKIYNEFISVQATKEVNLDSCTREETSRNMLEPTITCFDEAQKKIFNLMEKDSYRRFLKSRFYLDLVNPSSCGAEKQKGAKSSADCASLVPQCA
An asterisk follows results filed as active. Most compounds without a hit are left out; they make up all but 3.5% or so of the library.

Screening O=[N+]([O-])c1cnc2ccccc2c1 returned RGS4 act inactive, MrgX1 antagonist inactive, MrgX1 agonist inactive, MrgX1 PAM inactive and RGS4 inh inactive.
For Cc1cc2c(cc1S(=O)(=O)N(C)c1ccccc1)n(C)c(=O)n2C the results were RGS4 act inactive, MrgX1 antagonist inactive, MrgX1 agonist inactive, MrgX1 PAM inactive and RGS4 inh inactive.
COc1ccccc1-n1c2c(cc(C(=O)N3CCC(C)CC3)c1=O)C(=O)CC(C)(C)C2 was read as RGS4 act inactive, MrgX1 antagonist inactive, MrgX1 agonist inactive, MrgX1 PAM 8.6* and RGS4 inh inactive.
Cn1c(SCC(=O)c2c(N)n(C)c(=O)n(C)c2=O)nnc1-c1ccccc1 was read as RGS4 act inactive, MrgX1 antagonist inactive, MrgX1 agonist inactive, MrgX1 PAM inactive and RGS4 inh inactive.
For O=C(O)/C=C/C(=O)NCc1csc2ccccc12 the results were RGS4 act inactive, MrgX1 antagonist inactive, MrgX1 agonist inactive, MrgX1 PAM inactive and RGS4 inh inactive.
For COc1cc(/C=C2/SC(=S)N(CC3CCCO3)C2=O)ccc1O (stereo not given) the results were RGS4 act inactive, MrgX1 antagonist -8.6*, MrgX1 agonist inactive, MrgX1 PAM inactive and RGS4 inh inactive.
For COc1ccc(NC(=O)CSc2nc(=O)n(CCN3CCOCC3)c3c2CCCC3)c(OC)c1 the results were RGS4 act inactive, MrgX1 antagonist inactive, MrgX1 agonist inactive, MrgX1 PAM inactive and RGS4 inh inactive.
`CCCNC(=O)c1ccc(CN2CCc3ccccc3C2)cc1` gave RGS4 act -7.1*, MrgX1 antagonist inactive, MrgX1 agonist inactive, MrgX1 PAM inactive and RGS4 inh inactive.
COc1cc(/C=C2\SC(c3ccc(C)cc3)=NC2=O)ccc1O was read as RGS4 act inactive, MrgX1 antagonist -5.8*, MrgX1 agonist inactive, MrgX1 PAM inactive and RGS4 inh inactive.
Screening CCC1CCCCN1S(=O)(=O)c1ccc(C(=O)Nc2nnc(C3CC3)o2)cc1 (stereo not given) returned RGS4 act inactive, MrgX1 antagonist inactive, MrgX1 agonist inactive, MrgX1 PAM inactive and RGS4 inh inactive.
`CN1CCN(C(=O)CN(c2cccc(Br)c2)S(=O)(=O)c2ccccc2)CC1` gave RGS4 act inactive, MrgX1 antagonist inactive, MrgX1 agonist inactive, MrgX1 PAM inactive and RGS4 inh inactive.
Screening O=C(Nc1c(Cl)ccc2nsnc12)c1ccc([N+](=O)[O-])o1 returned RGS4 act inactive, MrgX1 antagonist inactive, MrgX1 agonist inactive, MrgX1 PAM inactive and RGS4 inh inactive.
O=C(NC1CCCC1)c1sc(=S)n2c1[nH]c(=O)c1ccccc12 was read as RGS4 act inactive, MrgX1 antagonist inactive, MrgX1 agonist 60*, MrgX1 PAM inactive and RGS4 inh inactive.
Screening CC1=NN(c2ccc(C)cc2)C(=O)/C1=C\c1ccc(Br)s1 returned RGS4 act inactive, MrgX1 antagonist -6.5*, MrgX1 agonist inactive, MrgX1 PAM inactive and RGS4 inh inactive.
For CC(C)C1C(C#N)=C(N)Oc2n[nH]c(C(C)(C)C)c21 (stereo not given) the results were MrgX1 antagonist inactive, MrgX1 agonist inactive and MrgX1 PAM inactive.
For CCOc1ccccc1NC(=O)C1(S(=O)(=O)c2ccc(Cl)cc2)CC1 the results were RGS4 act -7*, MrgX1 antagonist inactive, MrgX1 agonist inactive, MrgX1 PAM inactive and RGS4 inh inactive.
Screening Cc1ccc(OCCn2ccnc2)c([N+](=O)[O-])c1 returned RGS4 act inactive, MrgX1 antagonist inactive, MrgX1 agonist inactive, MrgX1 PAM 11* and RGS4 inh inactive.
O=C1NC(=O)C(c2ccccc2[N+](=O)[O-])=C1Nc1ccc(O)c(Cl)c1 was read as RGS4 act inactive, MrgX1 antagonist inactive, MrgX1 agonist inactive, MrgX1 PAM inactive and RGS4 inh inactive.
For COc1cccc(NC(=O)CN(C)C(=O)CCNC(=O)c2ccc(Br)cc2)c1 the results were RGS4 act inactive, MrgX1 antagonist -8.9*, MrgX1 agonist inactive, MrgX1 PAM inactive and RGS4 inh inactive.
Cc1nn(-c2ccccc2)c2c1C(c1ccc(Cl)cc1)N(c1ccccc1)C(=O)N2 (stereo not given) was read as RGS4 act inactive, MrgX1 antagonist inactive, MrgX1 agonist inactive, MrgX1 PAM inactive and RGS4 inh inactive.
For CCN(CC)CC#CCC(O)(c1ccccc1)c1ccc(Br)cc1 (stereo not given) the results were RGS4 act -7.8*, MrgX1 antagonist inactive, MrgX1 agonist inactive, MrgX1 PAM inactive and RGS4 inh inactive.
Screening Cc1ccccc1C(=O)OC1CCCN(C)C1 (stereo not given) returned RGS4 act inactive, MrgX1 antagonist inactive, MrgX1 agonist inactive, MrgX1 PAM inactive and RGS4 inh inactive.
For CCS(=O)(=O)c1ccc2oc(SCC(=O)NCc3ccccc3)nc2c1 the results were RGS4 act -7.2*, MrgX1 antagonist inactive, MrgX1 agonist inactive, MrgX1 PAM inactive and RGS4 inh inactive.
`CC1CCCCC1NC(=O)CCNC(=O)N1CC(=O)Nc2ccccc21` (stereo not given) gave RGS4 act inactive, MrgX1 antagonist inactive, MrgX1 agonist inactive, MrgX1 PAM inactive and RGS4 inh inactive.
`COc1ccc2c(Cl)c(C(=O)N/N=C3\CCCC(=O)C3)sc2c1` gave RGS4 act inactive, MrgX1 antagonist -7.4*, MrgX1 agonist inactive, MrgX1 PAM inactive and RGS4 inh inactive.
For COC(=O)c1ccc2c(c1)C(C)(C)C(/C=C/c1ccc(OC)c(OC)c1OC)=[N+]2C the results were RGS4 act inactive, MrgX1 antagonist -6.5*, MrgX1 agonist inactive, MrgX1 PAM inactive and RGS4 inh inactive.
O=C(c1cc(-c2ccccc2Cl)nc2ccccc12)N1CCN(c2ccccc2O)CC1 was read as RGS4 act -7.6*, MrgX1 antagonist inactive, MrgX1 agonist inactive, MrgX1 PAM inactive and RGS4 inh inactive.
COc1cc(NC(=O)c2cc3cccc(OC)c3o2)cc(C(=O)Nc2cccc(C(F)(F)F)c2)c1 was read as RGS4 act -8.2*, MrgX1 antagonist -5.2*, MrgX1 agonist inactive, MrgX1 PAM inactive and RGS4 inh inactive.
Screening O=C1COc2ccc(N3C(=O)C=CC3=O)cc2N1 returned RGS4 act inactive, MrgX1 antagonist inactive, MrgX1 agonist inactive, MrgX1 PAM inactive and RGS4 inh 5*.
